From ChEMBL document CHEMBL1154198, “Chemical genetics of Plasmodium falciparum” (Nature, 2010)

How the values were obtained:
[1] = system: Plasmodium falciparum; experiment: ST_JUDE: Plasmodium falciparum K1 EC50 (uM) as measured by SYBR green dye; type: functional, organism-based
[2] = system: Leishmania major; experiment: ST_JUDE: Cytotoxicity using Alamar Blue to measure viability of Leishmania major; type: functional, organism-based
How it was run: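 L. major promastigotes; drug susceptibility read with Alamar Blue.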

[3] = system: Plasmodium falciparum; experiment: ST_JUDE: Cytotoxicity against Plasmodium falciparum D10 transfected with yeast DHOD; type: functional, organism-based
[4] = system: Plasmodium falciparum; experiment: ST_JUDE: Cytotoxicity against Plasmodium falciparum SB-A6; type: functional, organism-based
[5] = ST_JUDE: Cytotoxicity using luciferase to measure ATP as an indicator of the viability of human Burkitt''s lymphoma lymphoblast cells (Raji); type: toxicity, cell-based
[6] = system: Plasmodium falciparum; experiment: ST_JUDE: Cytotoxicity against Plasmodium falciparum 3D7; type: functional, organism-based
How it was run: (§1)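 Asexual P. falciparum grown in human erythrocytes, exposed to compounds for 72 h, and growth read as the DNA quantity in treated versus control cultures. Dose-response run at 12 concentrations from 10 μM to 5 nM.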

[7] = system: Plasmodium falciparum; experiment: ST_JUDE: Cytotoxicity against Plasmodium falciparum V1/S; type: functional, organism-based
[8] = system: Plasmodium falciparum; experiment: ST_JUDE: Cytotoxicity against Plasmodium falciparum Dd2; type: functional, organism-based
[9] = ST_JUDE: Cytotoxicity using luciferase to measure ATP as an indicator of the viability of human epithelial embryonic kidney cells (HEK293); type: toxicity, cell-based
[10] = system: Plasmodium falciparum; experiment: ST_JUDE: Cytotoxicity against Plasmodium falciparum W2; type: functional, organism-based
[11] = ST_JUDE: Cytotoxicity using luciferase to measure ATP as an indicator of the viability of human foreskin fibroblast cells (BJ); type: toxicity, cell-based
[12] = system: Plasmodium falciparum; experiment: ST_JUDE: Plasmodium falciparum 3D7 EC50 (uM) as measured by SYBR green dye; type: functional, organism-based
[13] = system: Plasmodium falciparum; experiment: ST_JUDE: Cytotoxicity against Plasmodium falciparum K1; type: functional, organism-based; how it was run: as §1
[14] = system: Trypanosoma brucei; experiment: ST_JUDE: Cytotoxicity using luciferase to measure ATP as an indicator of the viability of Trypanosoma brucei; type: functional, organism-based
[15] = system: Toxoplasma gondii; experiment: ST_JUDE: Growth inhibition of to Toxoplasma gondii, in human U-2OS cells, as measured by luciferase.; type: functional, organism-based; details: RH, U2OS
How it was run: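 T. gondii parasites engineered to express luciferase; drug sensitivity read by luminescence.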

[16] = ST_JUDE: Cytotoxicity using luciferase to measure ATP as an indicator of the viability of human epithelial hepatocellular carcinoma cells (HepG2); type: toxicity, cell-based

| Structure (SMILES) | EC50 [1] | EC50 [2] | EC50 [3] | EC50 [4] | EC50 [5] | EC50 [6] | EC50 [7] | EC50 [8] | EC50 [9] | EC50 [10] | EC50 [11] | EC50 [12] | EC50 [13] | EC50 [14] | EC50 [15] | EC50 [16] |
| --- | --- | --- | --- | --- | --- | --- | --- | --- | --- | --- | --- | --- | --- | --- | --- | --- |
| Fc1ccc(Nc2nc(NCc3ccco3)c3ccccc3n2)cc1 | > 15000 nM | 0.0029 µM | 1200 nM | 357 nM | 14.9 µM | 581 nM | 1910 nM | 489 nM | 20 µM | 354 nM | 20.1 µM | 673 nM | 1120 nM | 12.2 µM | 13.6 µM | 8.25 µM |
| CC(CNC(=O)c1cn(C2CCCCC2)cc(C(=O)NC(C)(C)C)c1=O)c1ccccc1 (stereo not given) | 8050 nM | > 22.6 µM | 150 nM | 109 nM | > 52.8 µM | 321 nM | > 13600 nM | 2180 nM | > 52.8 µM | > 13600 nM | > 52.8 µM | 93.7 nM | 705 nM | > 50.7 µM | > 28.9 µM | > 52.8 µM |
| CCCO/C(O)=C1\C(C)=NC2=C(C(=O)CC(c3ccc(OC)c(OC)c3)C2)C1c1ccc(F)cc1 (stereo not given) | 24 nM | > 15.6 µM | 58 nM | 60.3 nM | > 36.3 µM | 96.4 nM | 155 nM | 95.2 nM | > 36.3 µM | 56.6 nM | > 36.3 µM | 61.3 nM | 121 nM | 5.92 µM | > 19.9 µM | > 36.3 µM |
| Cc1c2[nH]c3ccccc3c2c2c([n+]1C)CC(C)(C)CC2 | 1400 nM | 0.48 µM | 1350 nM | 1040 nM | > 55.5 µM | 3190 nM | 3330 nM | 921 nM | > 55.5 µM | 154 nM | > 55.5 µM | 896 nM | 3520 nM | 13.6 µM | > 30.4 µM | > 55.5 µM |
| OC(CNC1CCCC1)Cn1c2ccccc2c2ccccc21 (stereo not given) | 163 nM | > 17.4 µM | 2690 nM | 3170 nM | > 40.6 µM | 1690 nM | 813 nM | 889 nM | 31.5 µM | 879 nM | 20.3 µM | 1080 nM | 620 nM | 3.41 µM | > 22.2 µM | 14.8 µM |
| CC(C)(C)c1cc(/N=N/C(=O)c2ccncc2)cc(C(C)(C)C)c1O | 496 nM | > 12.2 µM | 478 nM | 462 nM | 0.682 µM | 602 nM | 508 nM | 1010 nM | 0.971 µM | 1110 nM | > 28.4 µM | 545 nM | 480 nM | 1.01 µM | 2.3 µM | > 28.4 µM |
| Cc1cccc(N2CCN(Cc3cc(Br)ccc3O)CC2)c1C | 153 nM | > 11.9 µM | 576 nM | 699 nM | > 27.9 µM | 372 nM | 255 nM | 521 nM | > 27.9 µM | > 7160 nM | > 27.9 µM | 425 nM | 178 nM | > 26.7 µM | > 15.3 µM | > 27.9 µM |
| COc1ccc(C2CC3=NC(C)=C(C(=O)OC(C)C)C(c4ccccc4Cl)C3=C(O)C2)cc1OC (stereo not given) | 17.8 nM | > 17.6 µM | 45.5 nM | 35 nM | > 41.2 µM | 87 nM | 87.6 nM | 58.2 nM | > 41.2 µM | 40.6 nM | > 41.2 µM | 35.8 nM | 53.8 nM | 6.77 µM | 14.6 µM | > 41.2 µM |
| COCCO/C(O)=C1\C(C)=NC2=C(C(=O)CC(c3ccc(OC)c(OC)c3)C2)C1c1ccccc1F (stereo not given) | 551 nM | > 17.1 µM | 553 nM | 313 nM | > 39.9 µM | 498 nM | 406 nM | 970 nM | > 39.9 µM | 1350 nM | > 39.9 µM | 717 nM | 314 nM | > 38.3 µM | > 21.9 µM | > 39.9 µM |
| CCCCCOc1ccc(N(C(C)=O)C2=C(N3CCOCC3)C(=O)c3ccccc3C2=O)cc1 | 208 nM | > 15.5 µM | 36.2 nM | 59.6 nM | 3.26 µM | 75 nM | 70 nM | 1470 nM | > 36.2 µM | > 9290 nM | > 36.2 µM | 327 nM | 77.5 nM | 1.84 µM | > 19.8 µM | 22.6 µM |
| CCO/C(O)=C1\C(C)=NC2=C(C(=O)CC(c3ccc(OC)c(OC)c3)C2)C1c1cccc(C)c1 (stereo not given) | 633 nM | > 17.4 µM | 1360 nM | 602 nM | > 40.6 µM | 1100 nM | 1180 nM | 2080 nM | > 40.6 µM | 816 nM | > 40.6 µM | 1020 nM | 950 nM | > 39 µM | > 22.3 µM | > 40.6 µM |
| CCc1ccc(S(=O)(=O)NC2=C/C(=N\c3ccccc3OC)C(=O)c3ccccc32)cc1 | 150 nM | > 17 µM | 406 nM | 531 nM | 2.76 µM | 954 nM | 327 nM | 677 nM | 9.01 µM | > 10200 nM | 6.8 µM | 277 nM | 377 nM | 1.98 µM | > 21.8 µM | 10.3 µM |
| CCCO/C(O)=C1\C(C)=NC2=C(C(=O)CC(c3ccc(OC)c(OC)c3)C2)C1c1ccccc1F (stereo not given) | 51.7 nM | > 17.6 µM | 40.5 nM | 36.3 nM | > 41.1 µM | 111 nM | 106 nM | 89.4 nM | 35.9 µM | 63.9 nM | 0.0018 µM | 50 nM | 82.5 nM | 6.57 µM | > 22.5 µM | > 41.1 µM |
| Oc1ccc(Cl)cc1CN1CCN(c2cccc(C(F)(F)F)c2)CC1 | 886 nM | > 15.1 µM | 1650 nM | 2130 nM | > 35.3 µM | 1570 nM | 855 nM | 1550 nM | > 35.3 µM | > 9070 nM | > 35.3 µM | 2370 nM | 476 nM | > 33.9 µM | > 19.4 µM | > 35.3 µM |
| CCCO/C(O)=C1\C(C)=NC2=C(C(=O)CC(c3ccc(OC)c(OC)c3)C2)C1c1ccccc1C (stereo not given) | 292 nM | > 17.7 µM | 68.5 nM | 56.5 nM | > 41.3 µM | 134 nM | 98.2 nM | 89.8 nM | > 41.3 µM | 21.3 nM | > 41.3 µM | 308 nM | 110 nM | 6.57 µM | > 22.6 µM | > 41.3 µM |
